In ChEMBL document CHEMBL1157805, “Virtual screening, selection and development of a benzindolone structural scaffold for inhibition of lumazine synthase” (Bioorg Med Chem, 2010) one finds kcat and inhibition data, which are given here for seven molecules.

Calls of active or inactive are those of the source. No cut-off for these calls is given here.

For assay [1], the system named is Mycobacterium tuberculosis. Nature of the assay: Activity at Mycobacterium tuberculosis recombinant riboflavin synthase after 30 mins by fluorescence assay. The gist of the method:
(§1)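 Recombinant M. tuberculosis riboflavin synthase (1 μM) in 100 mM Tris-HCl pH 7.0, 100 mM NaCl, 5 mM DTT, 2% DMSO. 6,7-Dimethyl-8-ribityllumazine substrate was varied 3–60 μM and inhibitor 0–200 μM. Reactions were started with substrate. Riboflavin formation was monitored at 470 nm for 30 min at 27 °C. Velocity–substrate data for all inhibitor levels were fitted by nonlinear regression to alternative inhibition models.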

Assay [2] concerns the target 6,7-dimethyl-8-ribityllumazine synthase (Mycobacterium tuberculosis) (UniProt P9WHE9). Nature of the assay: Mixed Inhibition of Mycobacterium tuberculosis recombinant lumazine synthase. The gist of the method:
(§2)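 Recombinant M. tuberculosis lumazine synthase (2 μM) in 100 mM Tris-HCl pH 7.0, 100 mM NaCl, 5 mM DTT, 2% DMSO. Dihydroxybutanone phosphate was fixed at 100 μM, pyrimidinedione substrate varied 3–100 μM, and inhibitor 0–200 μM. Reactions were started with the pyrimidinedione substrate. Lumazine formation was read at 408 nm for 30 min at 27 °C. Velocity–substrate data were fitted by nonlinear regression to alternative inhibition models.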

In assay [3] the test system is Mycobacterium tuberculosis. As to the kind of experiment: Uncompetitive inhibition of Mycobacterium tuberculosis recombinant riboflavin synthase. The gist of the method:
as §1

For assay [4], the target named is 6,7-dimethyl-8-ribityllumazine synthase (Mycobacterium tuberculosis) (UniProt P9WHE9). Nature of the assay: Uncompetitive inhibition of Mycobacterium tuberculosis recombinant lumazine synthase. In a few lines:
as §2

Chain of 6,7-dimethyl-8-ribityllumazine synthase (Mycobacterium tuberculosis) (P9WHE9 whole entry): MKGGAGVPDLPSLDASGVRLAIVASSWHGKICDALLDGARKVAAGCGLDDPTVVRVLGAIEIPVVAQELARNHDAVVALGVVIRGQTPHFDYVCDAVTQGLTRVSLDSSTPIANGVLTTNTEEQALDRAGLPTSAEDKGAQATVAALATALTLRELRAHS

As for `O=C1Nc2ccc(S(=O)(=O)NCCOP(=O)(O)O)c3cccc1c23`, in assay [1], the kcat was found to be 0.005 s⁻¹.
As for `O=C1Nc2ccc(S(=O)(=O)NCCCCOP(=O)(O)O)c3cccc1c23`, in assay [1], the kcat turned out to be 0.00483 s⁻¹. Further, in assay [2], the inhibition result was “Active”.
As for `CCOC(=O)C(=O)Nc1c(Cl)[nH]c(=O)[nH]c1=O`, the kcat in assay [1] turned out to be 0.00567 s⁻¹. The inhibition result in assay [2] and in assay [3] was “Active” in each case.
Take `O=C1Nc2ccc(S(=O)(=O)NCCCCCOP(=O)(O)O)c3cccc1c23`: in assay [1], the kcat was determined as 0.00933 s⁻¹. The inhibition result in assay [4] and in assay [3] was “Active” in each case.
For the molecule `O=C1Nc2ccc(S(=O)(=O)NCCCCCCOP(=O)(O)O)c3cccc1c23`, the kcat in assay [1] amounted to 0.00933 s⁻¹. The inhibition result in assay [4] and in assay [3] was “Active” in each case.
As for `O=C1Nc2ccc(S(=O)(=O)NCCCCC(F)(F)P(=O)(O)O)c3cccc1c23`, the inhibition entry in assay [2] is “Active”.
With `O=C1Nc2ccc(S(=O)(=O)NCCCOP(=O)(O)O)c3cccc1c23`, in assay [1], the kcat is 0.00467 s⁻¹. For the same molecule, the inhibition result in assay [2] is “Active”.
